Active and inactive are the calls of the source. The calls are words filed in the database; no cut-off is given here.
Tested on: MCF7
Assay: Cytotoxicity against human ER positive MCF7 cells assessed as cell viability at 1 uM after 72 hrs by MTT assay
Assay type: functional, cell-based
Summary of the method: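 Lines kept in DMEM with 10% fetal bovine serum and 1% penicillin/streptomycin at 37 °C, 5% CO2. Compound applied at 1 µM for 72 h, then standard MTT reduction read-out. Viability given as mean percentage of formazan formed by treated cells relative to mock-treated cells (0.1% DMSO). Run in quadruplicate, standard error, Student's t-test.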

Structure (SMILES) | Activity
COc1cc(-c2ccc[nH]2)[nH]c1/C=C1\N=C(C)C(C(=O)CCCCC(=O)Oc2ccc3c(c2)CC[C@@H]2[C@@H]3CC[C@]3(C)C(=O)CC[C@@H]23)=C1C | inactive
COc1cc(-c2ccc[nH]2)[nH]c1/C=C1\N=C(C)C(C(=O)CCCCCCCCC(=O)Oc2ccc3c(c2)CC[C@@H]2[C@@H]3CC[C@]3(C)C(=O)CC[C@@H]23)=C1C | inactive
